We go through 2 molecules from ChEMBL document CHEMBL4406834, “Phenylthiazoles with nitrogenous side chain: An approach to overcome molecular obesity” (Eur J Med Chem, 2019).

Values after ≈ are worked out from the molar mass of the structure shown.

Data set [1] has as its system Staphylococcus aureus. The experiment in a line: Antibacterial activity against methicilline-resistant Staphylococcus aureus NRS384 USA300 after 18 to 20 hrs by CLSI-based broth microdilution assay. It counts as functional. The essentials: (§1)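 Broth microdilution per CLSI. Strains grown aerobically overnight on tryptone soy agar at 37 °C, adjusted to 0.5 McFarland, then diluted in cation-adjusted Mueller-Hinton broth to about 5 × 10^5 CFU/mL. Compounds (10 mg/mL DMSO stocks) serially diluted. Incubated aerobically at 37 °C for 18-20 h. MIC is the lowest concentration with no visible growth.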
Background: Dilution methods test growth across graded concentrations, often in twofold steps.

The test system of data set [2] is Staphylococcus aureus. The experiment in a line: Bactericidal activity against methicilline-resistant Staphylococcus aureus NRS385 USA500 incubated for 18 to 20 hrs followed by replating on tryptic soy agar plate and further incubated for 18 to 24 hrs by CLSI-based broth microdilution assay. The data set is classed as functional. The procedure, abridged:
(§2)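 MBC: after the broth microdilution MIC (CAMHB, ~5 × 10^5 CFU/mL, 37 °C, 18-20 h), 4 µL from wells without growth plated onto tryptic soy agar. Plates incubated 37 °C for 18-20 h. MBC is the lowest concentration giving 99.9% reduction in growth.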

The test system of data set [3] is Escherichia coli. The experiment in a line: Antibacterial activity against TolC-deficient Escherichia coli JW55031. It counts as functional.
Data set [4] deals with Streptococcus pneumoniae. The experiment in a line: Bactericidal activity against methicillin-resistant Streptococcus pneumoniae ATCC 700677 incubated for 18 to 20 hrs followed by replating on tryptic soy agar plate and further incubated for 18 to 24 hrs by CLSI-based broth microdilution assay. The data set is classed as functional. The essentials:
as §2

For data set [5], the system named is Staphylococcus aureus. The experiment in a line: Antibiofilm activity against methicillin resistant Staphylococcus aureus NRS384 USA300 assessed as disruption of preformed biofilm at 4 x MIC incubated for 24 hrs by crystal violet staining based spectrophotometric analysis relative to control. The data set is classed as functional. The procedure, abridged: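 MRSA USA300 overnight culture diluted 1:100 in tryptic soy broth + 1% glucose. Biofilm formed for 24 h at 37 °C. Planktonic cells removed, then compounds added at 256 to 2 µg/mL in TSB for 24 h at 37 °C. Wells washed with PBS, stained with 0.1% crystal violet for 30 min, destained with ethanol, read at OD595. Percent eradication relative to DMSO; unpaired t test.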

Data set [6] can be described thus: Tmax in Sprague-Dawley rat at 50 mg/kg, po administered via gavage measured over 12 hrs by LC-MS/MS analysis. It counts as ADME, organism-based. Particulars: in vivo. The procedure, abridged: (§3)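 Three male naïve Sprague-Dawley rats received a single oral gavage dose of 50 mg/kg in 2% ethanol/48% PEG 400/50% water. Blood was collected into EDTA-K2 tubes over 12 h after dosing. Plasma was protein-precipitated with acetonitrile and compound concentration quantified by LC/MS/MS.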

The subject of data set [7] is J774. Nature of the data set: Cytotoxicity against mouse J774 cells after 24 hrs by MTS assay. It counts as cell-based. Particulars: j774, 24 h. The procedure, abridged: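 J774 murine macrophages were incubated with compound for 24 h, then given MTS reagent for 4 h. Absorbance was read at OD490.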
For data set [8], the system named is Staphylococcus aureus. The experiment in a line: Antibacterial activity against intracellular methicillin resistant Staphylococcus aureus USA400 infected in mouse J774 cells assessed as log10 reduction in intracellular bacterial cells at 2 times MIC concentration incubated for 24 hrs followed by re-plating on TSA plate for 18 to 22 hrs by serial dilution method. The data set is classed as functional. The procedure, abridged: (§4)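 J774 murine macrophages in DMEM + 10% FBS, 37 °C, 5% CO2, infected with MRSA USA400 at MOI ~10:1 for 1 h. Washed with gentamicin 100 µg/mL to kill extracellular bacteria. […] Cells lysed with 0.1% Triton-X, serially diluted in PBS, plated on TSA for 18-22 h, CFU counted. One-way ANOVA with Dunnett's test.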

Data set [9] relates to Escherichia coli. The experiment in a line: Antibacterial activity against Escherichia coli ATCC 25922. It counts as functional.
The subject of data set [10] is Pseudomonas aeruginosa. Nature of the data set: Bactericidal activity against Pseudomonas aeruginosa ATCC 15442. The data set is classed as functional.
Data set [11] is described as follows: Cmax in Sprague-Dawley rat at 50 mg/kg, po administered via gavage measured after 90 mins by LC-MS/MS analysis. The data set is classed as ADME, organism-based. More on the design: dose 50 mg/kg, route oral. The following applies: in vivo. The essentials:
as §3

In data set [12] the test system is Streptococcus pneumoniae. Nature of the data set: Bactericidal activity against cephalosporin-resistant Streptococcus pneumoniae ATCC 51916 incubated for 18 to 20 hrs followed by replating on tryptic soy agar plate and further incubated for 18 to 24 hrs by CLSI-based broth microdilution assay. It counts as functional. The procedure, abridged: as §2
Data set [13] has as its system Listeria monocytogenes. Nature of the data set: Antibacterial activity against Listeria monocytogenes ATCC 19111 after 18 to 20 hrs by CLSI-based broth microdilution assay. The data set is classed as functional.
For data set [14], the system named is Staphylococcus aureus. Nature of the data set: Antibacterial activity against methicilline-resistant Staphylococcus aureus NRS123 USA400 after 18 to 20 hrs by CLSI-based broth microdilution assay. It counts as functional. The essentials:
as §1

For data set [15], the system named is Klebsiella pneumoniae. Nature of the data set: Antibacterial activity against Klebsiella pneumoniae BAA-1706. The data set is classed as functional.
The test system of data set [16] is Caco-2. Nature of the data set: Cytotoxicity against human Caco2 cells up to 64 ug/ml after 2 hrs by MTS assay. It counts as cell-based. The following applies: caco-2, 2 h. On the technique in general: Formazan colour is commonly taken as a measure of viable cells.
In data set [17] the test system is Staphylococcus aureus. Nature of the data set: Antibacterial activity against methicillin-resistant Staphylococcus aureus NRS384 USA300 after 18 to 20 hrs by broth microdilution assay. It counts as functional. The procedure, abridged:
as §1

Data set [18] concerns Staphylococcus aureus. The experiment in a line: Antibacterial activity against intracellular methicillin resistant Staphylococcus aureus USA400 infected in mouse J774 cells assessed as reduction in intracellular bacterial cells at 2 times MIC concentration incubated for 24 hrs followed by re-plating on TSA plate for 18 to 22 hrs by serial dilution method relative to control. It counts as functional. The essentials:
as §4

In data set [19] the test system is Staphylococcus aureus. Nature of the data set: Antibacterial activity against methicilline-sensitive Staphylococcus aureus NRS-107 after 18 to 20 hrs by CLSI-based broth microdilution assay. The data set is classed as functional. The essentials:
as §1

Data set [20] is described as follows: Volume of drug distribution in Sprague-Dawley rat at 50 mg/kg, po administered via gavage measured over 12 hrs by LC-MS/MS analysis. It counts as ADME, organism-based. The following applies: in vivo. The essentials:
as §3

A short description of data set [21]: Half life in Sprague-Dawley rat at 50 mg/kg, po administered via gavage measured over 12 hrs by LC-MS/MS analysis. It counts as ADME, organism-based. The following applies: in vivo. The essentials:
as §3

Data set [22] has as its system Staphylococcus aureus. Nature of the data set: Antibacterial activity against vancomycin-resistant Staphylococcus aureus 10 after 18 to 20 hrs by CLSI-based broth microdilution assay. It counts as functional. The essentials: as §1
For data set [23], the system named is HaCaT. Nature of the data set: Cytotoxicity against human HaCaT cells up to 64 ug/ml after 2 hrs by MTS assay. The data set is classed as cell-based.
The nature of data set [24]: Clearance in Sprague-Dawley rat at 50 mg/kg, po administered via gavage after 12 hrs by LC-MS/MS analysis. It counts as ADME, organism-based. The following applies: in vivo. The essentials: as §3
The test system of data set [25] is Caco-2. Nature of the data set: Cytotoxicity against human Caco2 cells up to 32 ug/ml after 2 hrs by MTS assay. It counts as cell-based. The following applies: caco-2, 2 h.
Data set [26] deals with HaCaT. The experiment in a line: Cytotoxicity against human HaCaT cells up to 32 ug/ml after 2 hrs by MTS assay. The data set is classed as cell-based.

As to `C/C(=N\NC(=N)N)c1sc(-c2ccc(N3CCCCC3)cc2)nc1C`, the MIC – broadly, the lowest concentration that inhibits growth of the organism – is 4 µg/mL (≈ 11.2 µM) in data set [1]; 32 µg/mL (≈ 89.8 µM) in data set [3]; 64 µg/mL (≈ 180 µM) in data set [9]; 8 µg/mL (≈ 22.4 µM) in data set [13]; 8 µg/mL (≈ 22.4 µM) in data set [14]; 64 µg/mL (≈ 180 µM) in data set [15]. For the same molecule, the MIC in [17], in [19] and in data set [22] was 4 µg/mL (≈ 11.2 µM) each time. Moreover, the minimum bactericidal concentration (MBC) – broadly, the lowest tested concentration that kills the bacteria rather than only halting them – is 32 µg/mL (≈ 89.8 µM) in [2], 16 µg/mL (≈ 44.9 µM) in data set [4], more than 64 µg/mL in [10] and 16 µg/mL (≈ 44.9 µM) in data set [12]. For the same molecule, the “inhibition (INH)” value stood at 72% in [5] and 93.2% in [18]. Moreover, in [6], the Tmax (in general, the time at which the peak concentration occurs) came to 1.3 h. For the same molecule, the Activity result was “Non-Toxic” in [7], 1.18 log10CFU/ml in [8], “Non-Toxic” in data set [16] and “Non-Toxic” in data set [23]. Moreover, the peak concentration (Cmax) (usually the maximum level reached in the sampled fluid or tissue) in data set [11] is 9700 to 10000 ng/mL. Besides, the Vd in data set [20] amounted to 4.42 L. In addition, the half-life (commonly the time needed for the level to fall by half in the phase considered) in data set [21] is 4 h. For the same molecule, the apparent clearance (CL/F) (usually clearance divided by bioavailability, as obtained after extravascular dosing) in data set [24] is 12.7 mL/min.
Take `C/C(=N\NC(=N)N)c1sc(-c2ccc(N3CCCC(C)C3)cc2)nc1C` (stereo not given): the minimal inhibitory concentration (MIC) was 4 µg/mL (≈ 10.8 µM) in [1]; 8 µg/mL (≈ 21.6 µM) in data set [3]; 16 µg/mL (≈ 43.2 µM) in data set [9]; 2 µg/mL (≈ 5.4 µM) in data set [13]; 8 µg/mL (≈ 21.6 µM) in data set [14]; 16 µg/mL (≈ 43.2 µM) in data set [15]. For the same molecule, the minimum inhibitory concentration (MIC) in data set [17] turned out to be 4 µg/mL (≈ 10.8 µM); in [19] it was 8 µg/mL (≈ 21.6 µM); in data set [22], 8 µg/mL (≈ 21.6 µM). The MBC was 16 µg/mL (≈ 43.2 µM) in [2], 32 µg/mL (≈ 86.4 µM) in data set [4], more than 64 µg/mL in [10] and 16 µg/mL (≈ 43.2 µM) in data set [12]. Besides, the “inhibition (INH)” value in data set [5] is recorded as 50%. Moreover, the Activity entry in data set [25] and in [26] was “Non-Toxic” in each case.
